Laboratory results: ChEMBL document CHEMBL1157608, “The discovery of 4-{1-[({2,5-dimethyl-4-[4-(trifluoromethyl)benzyl]-3-thienyl}carbonyl)amino]cyclopropyl}benzoic acid (MK-2894), a potent and selective prostaglandin E2 subtype 4 receptor antagonist” (J Med Chem, 2010)
Active and inactive are the calls of the source. No cut-off for these calls is given here.

What was measured:
Cynomolgus monkey = assay: Half life bioavailability in cynomolgus monkey at 1 mg/kg, iv; type: ADME, organism-based, Macaca fascicularis; conditions: in vivo
Procedure, shortened: (§1)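 Overnight-fasted animals dosed po in 0.5% methocel or iv in 60% PEG 200; plasma from serial blood samples stored at -10 °C, protein-precipitated with equal volume acetonitrile/0.1% formic acid, analysed by LC/MS/MS with internal standard against spiked blank-plasma standards; Cmax from po data, half-life from iv data.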

[1] = Cmax in C57BL/6 mouse at 20 mg/kg, po; type: ADME, organism-based; set-up: dose 20 mg/kg, route oral; conditions: in vivo; procedure, shortened: as §1
Rattus norvegicus [2] = assay: Gastrointestinal toxicity in Sprague-Dawley rat assessed as urinary excretion of 51Cr-EDTA at 3 to 30 mg/kg/day, po once daily for 5 days; type: organism-based, Urine; set-up: route oral; conditions: in vivo, 120 h
Procedure, shortened: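 Male SD rats dosed orally once daily in 0.5% methocel (3, 10, 30 mg/kg for 5 days, or 5 mg/kg for 3 days); single oral 51Cr-EDTA given on day 4 or day 2 respectively; urinary 51Cr excretion as GI permeability index; n = 5/group treated, 4 vehicle; 1-way ANOVA/Dunnett's.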

[3] = target: T1, Prostaglandin D2 receptor (Homo sapiens, UniProt Q13258); assay: Displacement of [3H]PGD2 from human DP1 receptor expressed in HEK293-EBNA cells by scintillation counting; type: cell-based
T1 sequence (Q13258 whole entry): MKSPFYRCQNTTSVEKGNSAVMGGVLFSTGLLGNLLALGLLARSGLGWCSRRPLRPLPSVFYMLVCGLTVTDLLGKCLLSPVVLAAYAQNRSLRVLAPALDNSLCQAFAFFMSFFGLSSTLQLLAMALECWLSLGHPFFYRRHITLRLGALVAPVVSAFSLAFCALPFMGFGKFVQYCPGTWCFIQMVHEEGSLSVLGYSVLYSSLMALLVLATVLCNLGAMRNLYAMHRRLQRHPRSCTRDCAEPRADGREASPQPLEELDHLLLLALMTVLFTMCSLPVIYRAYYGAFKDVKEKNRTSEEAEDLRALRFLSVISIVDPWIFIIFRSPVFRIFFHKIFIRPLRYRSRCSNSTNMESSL
Procedure, shortened: (§2)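 Radioligand binding on membranes from HEK 293(EBNA) clonal lines overexpressing each prostanoid receptor, using the respective 3H-prostaglandin or thromboxane ligand; EP4 binding also run with 10% human serum; Ki as means of at least three experiments (rEP2, rEP3 n = 1).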

[4] = target: Prostaglandin F2-alpha receptor (Homo sapiens, UniProt P43088); assay: Displacement of [3H]PGF2alpha from human FP receptor expressed in HEK293-EBNA cells by scintillation counting; type: cell-based; procedure, shortened: as §2
Chain of Prostaglandin F2-alpha receptor (P43088 whole entry): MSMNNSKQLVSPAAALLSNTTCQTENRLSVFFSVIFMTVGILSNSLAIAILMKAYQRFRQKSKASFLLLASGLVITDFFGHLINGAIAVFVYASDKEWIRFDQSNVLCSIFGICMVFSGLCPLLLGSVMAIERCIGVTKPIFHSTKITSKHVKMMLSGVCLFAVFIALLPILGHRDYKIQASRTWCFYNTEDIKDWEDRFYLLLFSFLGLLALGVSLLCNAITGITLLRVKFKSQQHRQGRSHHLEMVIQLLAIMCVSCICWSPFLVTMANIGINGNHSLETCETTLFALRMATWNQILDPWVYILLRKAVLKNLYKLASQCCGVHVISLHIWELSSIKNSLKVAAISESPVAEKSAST

[5] = target: T2, Prostaglandin E2 receptor EP3 subtype (Rattus norvegicus, UniProt P34980); assay: Displacement of [3H]PGE2 from rat EP3 receptor expressed in HEK293-EBNA cells by scintillation counting; type: cell-based; procedure, shortened: as §2
T2 sequence (P34980 whole entry): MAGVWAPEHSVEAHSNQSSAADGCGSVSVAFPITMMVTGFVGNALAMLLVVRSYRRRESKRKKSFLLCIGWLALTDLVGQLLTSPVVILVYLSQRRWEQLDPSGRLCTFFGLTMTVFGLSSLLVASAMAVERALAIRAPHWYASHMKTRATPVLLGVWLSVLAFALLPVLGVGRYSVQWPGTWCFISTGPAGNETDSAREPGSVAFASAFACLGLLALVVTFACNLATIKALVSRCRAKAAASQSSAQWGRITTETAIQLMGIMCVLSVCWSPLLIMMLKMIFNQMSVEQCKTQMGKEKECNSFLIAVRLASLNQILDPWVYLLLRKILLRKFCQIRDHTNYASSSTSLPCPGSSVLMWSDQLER

[6] = Cmax bioavailability in cynomolgus monkey at 5 mg/kg, po; type: ADME, organism-based, Macaca fascicularis; set-up: dose 5 mg/kg, route oral; conditions: in vivo; procedure, shortened: as §1
[7] = target: Prostaglandin E2 receptor EP2 subtype (Homo sapiens, UniProt P43116); assay: Displacement of [3H]PGE2 from human EP2 receptor expressed in HEK293-EBNA cells by scintillation counting; type: cell-based; procedure, shortened: as §2
Chain of Prostaglandin E2 receptor EP2 subtype (P43116 whole entry): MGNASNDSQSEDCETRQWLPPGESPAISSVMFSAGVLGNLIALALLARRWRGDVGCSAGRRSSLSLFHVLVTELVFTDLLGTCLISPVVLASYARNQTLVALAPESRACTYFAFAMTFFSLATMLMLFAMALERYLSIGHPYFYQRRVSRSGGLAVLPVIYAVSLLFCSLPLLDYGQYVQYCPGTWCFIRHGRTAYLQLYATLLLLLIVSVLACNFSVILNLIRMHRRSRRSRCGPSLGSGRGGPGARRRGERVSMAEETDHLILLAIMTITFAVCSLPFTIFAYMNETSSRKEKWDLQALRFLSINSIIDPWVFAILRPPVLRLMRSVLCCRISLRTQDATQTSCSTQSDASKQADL

[8] = Oral bioavailability in Sprague-Dawley rat at 20 mg/kg; type: ADME, organism-based; conditions: in vivo; procedure, shortened: as §1
[9] = Half life in Sprague-Dawley rat at 5 mg/kg, iv; type: ADME, organism-based; set-up: dose 5 mg/kg, route intravenous; conditions: in vivo; procedure, shortened: as §1
[10] = Cmax in Sprague-Dawley rat at 20 mg/kg, po; type: ADME, organism-based; set-up: dose 20 mg/kg, route oral; conditions: in vivo; procedure, shortened: as §1
[11] = target: Prostaglandin E2 receptor EP4 subtype (Homo sapiens, UniProt P35408); assay: Activity at EP4 receptor in human whole blood assessed as blockade of inhibition of TNF-alpha-induced IP10 release; type: functional, tissue-based
Chain of Prostaglandin E2 receptor EP4 subtype (P35408 whole entry): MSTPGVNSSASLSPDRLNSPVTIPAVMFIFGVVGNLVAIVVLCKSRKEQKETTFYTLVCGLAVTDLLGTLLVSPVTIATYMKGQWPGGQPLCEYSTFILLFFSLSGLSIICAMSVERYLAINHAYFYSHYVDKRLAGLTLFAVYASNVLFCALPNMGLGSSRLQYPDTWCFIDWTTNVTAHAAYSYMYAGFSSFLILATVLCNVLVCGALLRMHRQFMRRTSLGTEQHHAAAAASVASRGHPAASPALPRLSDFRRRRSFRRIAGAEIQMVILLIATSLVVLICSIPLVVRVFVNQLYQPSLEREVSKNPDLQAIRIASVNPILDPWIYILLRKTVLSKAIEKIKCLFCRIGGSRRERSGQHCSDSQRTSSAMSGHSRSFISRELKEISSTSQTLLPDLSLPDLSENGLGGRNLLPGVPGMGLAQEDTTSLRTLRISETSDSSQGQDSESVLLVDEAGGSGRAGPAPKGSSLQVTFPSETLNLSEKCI
Procedure, shortened: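 Human whole blood; TNF-alpha-stimulated IP-10 release, suppressed by the selective EP4 agonist L-902688 (used in place of PGE2); antagonism measured as reversal of that suppression; IC50.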

[12] = Plasma clearance in C57BL/6 mouse at 20 mg/kg, po and 5 mg/kg, iv; type: ADME, organism-based; procedure, shortened: as §1
[13] = Plasma clearance in Sprague-Dawley rat at 20 mg/kg, po and 5 mg/kg, iv; type: ADME, organism-based; procedure, shortened: as §1
[14] = target: T3, Prostaglandin E2 receptor EP3 subtype (Homo sapiens, UniProt P43115); assay: Displacement of [3H]PGE2 from human EP3 receptor expressed in HEK293-EBNA cells by scintillation counting; type: cell-based; procedure, shortened: as §2
T3 sequence (P43115 whole entry): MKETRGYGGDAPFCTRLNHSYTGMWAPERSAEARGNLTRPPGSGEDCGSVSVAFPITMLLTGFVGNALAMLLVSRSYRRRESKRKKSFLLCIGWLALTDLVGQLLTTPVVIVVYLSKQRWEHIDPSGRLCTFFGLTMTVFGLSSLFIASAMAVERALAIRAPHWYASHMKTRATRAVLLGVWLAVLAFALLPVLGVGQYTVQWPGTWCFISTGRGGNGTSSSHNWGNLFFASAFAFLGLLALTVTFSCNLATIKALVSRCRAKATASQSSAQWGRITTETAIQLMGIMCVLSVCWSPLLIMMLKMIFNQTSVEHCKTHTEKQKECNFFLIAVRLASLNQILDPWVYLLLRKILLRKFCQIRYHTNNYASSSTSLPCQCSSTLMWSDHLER

[15] = Cmax in Beagle dog at 5 mg/kg, po; type: ADME, organism-based, Canis lupus familiaris; set-up: dose 5 mg/kg, route oral; conditions: in vivo; procedure, shortened: as §1
[16] = Half life in C57BL/6 mouse at 5 mg/kg, iv; type: ADME, organism-based; set-up: dose 5 mg/kg, route intravenous; conditions: in vivo; procedure, shortened: as §1
[17] = Plasma clearance in Beagle dog at 5 mg/kg, po and 1 mg/kg, iv; type: ADME, organism-based, Canis lupus familiaris; procedure, shortened: as §1
Rattus norvegicus [18] = assay: Analgesic activity in po dosed Sprague-Dawley rat assessed as inhibition of carrageenan-induced mechanical hyperalgesia
Rattus norvegicus [19] = species: Rattus norvegicus; assay: Analgesic activity against complete Freund's adjuvant-induced Sprague-Dawley rat inflammatory pain assessed as inhibition of chronic paw swelling at plasma concentration of 4 nM after 24 hrs; type: functional, organism-based
Procedure, shortened: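 Adjuvant-induced arthritis in rats: CFA injected into primary paw on day 0; oral dosing in 0.5% methocel once daily for 9 days starting day 9; secondary paw swelling measured; plasma levels taken 24 h after final dose; n = 7/group; 1-way ANOVA/Dunnett's vs vehicle.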

[20] = Half life in Beagle dog at 1 mg/kg, iv; type: ADME, organism-based, Canis lupus familiaris; set-up: dose 1 mg/kg, route intravenous; conditions: in vivo; procedure, shortened: as §1

Cc1sc(C)c(C(=O)NC2(c3ccc(C(=O)O)cc3)CC2)c1Cc1ccc(C(F)(F)F)cc1
t1/2 (Cynomolgus monkey): 19 h | Cmax [1]: 1400 nM | Activity (Rattus norvegicus [2]): Non-toxic | Ki [3]: > 3.9 µM | Ki [4]: > 24 µM | Ki [5]: 3.3 µM | Cmax [6]: 50 nM | Ki [7]: 5.9 µM | bioavailability [8]: 29% | half-life [9]: 4.5 h | Cmax [10]: 4500 nM | IC50 [11]: 0.011 µM | clearance [12]: 23 mL/min/kg | clearance [13]: 9.2 mL/min/kg | Ki [14]: > 7.9 µM | Cmax [15]: 3300 nM | half-life [16]: 15 h | clearance [17]: 3.2 mL/min/kg | EC50 (Rattus norvegicus [18]): 0.25 µM | ED50 (Rattus norvegicus [18]; po): 0.36 mg/kg | Activity (Rattus norvegicus [19]): Active | half-life [20]: 8.8 h
